Results as given in ChEMBL document CHEMBL1817630, “Stereostructure-based differences in the interactions of cardiotoxic local anesthetics with cholesterol-containing biomimetic membranes” (Bioorg Med Chem, 2011).
Activity calls are given as the source filed them. The rule behind the calls is not given here.

Assays:
Lipid bilayer [1] = assay: Binding affinity to DPH-labeled liposomal membrane containing 20 mol% cardiolipin 40 mol% cholesterol assessed as increase in membrane fluidity by measuring decrease in DPH fluorescence polarization at 200 uM after 5 mins by spectrofluorometry
Outline: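 DPH-labeled liposomes made by ethanol injection (10 mM total lipid, 50 uM DPH in the injected stock) into 10 mM HEPES pH 7.4 with 125 mM NaCl and 25 mM KCl. Membranes held 0 or 20 mol% cardiolipin, with or without 40 mol% cholesterol, and POPC/POPE/POPS/POPI/SM at 25:16:3:3:3. Drug was added at 200 uM final in 0.5% DMSO, incubated 37 °C for 5 min, and DPH polarization read. Results are % change vs DMSO control, mean ± SEM, n=7.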

Lipid bilayer [2] = assay: Binding affinity to DPH-labeled liposomal membrane without cholesterol assessed as increase in membrane fluidity by measuring decrease in DPH fluorescence polarization after 5 mins by spectrofluorometry
Outline: (§1)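 Fresh DPH-labeled liposomes (ethanol injection into HEPES pH 7.4 with NaCl/KCl) contained 0–45 mol% cholesterol, with the remaining lipids POPC/POPE/CL/POPS/POPI/SM at 25:16:10:3:3:3. Enantiomer pairs were tested on the same day. Each was given at 200 uM final with DMSO at 0.5% v/v, and vehicle controls matched. After 5 min at 37 °C, DPH fluorescence polarization was measured. Values are % polarization change relative to control, mean ± SEM, n=7.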

Lipid bilayer [3] = assay: Increase in membrane fluidity in DPH-labeled liposomal membrane containing 20 mol% cardiolipin 40 mol% cholesterol assessed as change in DPH fluorescence polarization at 200 uM after 5 mins by spectrofluorometry relative to liposome without cardiolipin
Lipid bilayer [4] = assay: Binding affinity to DPH-labeled liposomal membrane containing 40 mol% cholesterol assessed as increase in membrane fluidity by measuring decrease in DPH fluorescence polarization at 200 uM after 5 mins by spectrofluorometry; outline: as §1
Lipid bilayer [5] = assay: Binding affinity to DPH-labeled liposomal membrane containing 5 to 45 mol% cholesterol assessed as increase in membrane fluidity by measuring decrease in DPH fluorescence polarization after 5 mins by spectrofluorometry; outline: as §1
Canis familiaris [6] = species on record: Canis familiaris; assay: Cardiotoxicity in dog assessed as free plasma concentration causing cardiovascular collapse measured after 20 mins; type: toxicity, organism-based, Canis lupus familiaris
Lipid bilayer [7] = assay: Increase in membrane fluidity in DPH-labeled liposomal membrane containing 40 mol% cholesterol assessed as change in DPH fluorescence polarization at 200 uM after 5 mins by spectrofluorometry relative to control; type: cell membranes; outline: as §1
Canis familiaris [8] = species on record: Canis familiaris; assay: Cardiotoxicity in dog assessed as total plasma concentration causing cardiovascular collapse measured after 20 mins; type: toxicity, organism-based, Canis lupus familiaris

Row | Activity (Lipid bilayer [1]) | Activity (Lipid bilayer [2]) | fold change (FC) (Lipid bilayer [3]) | Activity (Lipid bilayer [4]) | Activity (Lipid bilayer [5]) | fold change (FC) (Lipid bilayer [7]) | Structure (SMILES) | Activity (Canis familiaris [6]) [µM] | Activity (Canis familiaris [8]) [µM]
1 | Active | Active | 3.7 | Active | Active |  | CCCCN1CCCC[C@@H]1C(=O)Nc1c(C)cccc1C |  | 
2 | Active | Active |  | Active | Active | 1.7 | CCCCN1CCCCC1C(=O)Nc1c(C)cccc1C (racemic) [BUPIVACAINE] | 10 | 39
3 | Active | Active | 3.7 | Active |  | 1.4 | CCCCN1CCCC[C@H]1C(=O)Nc1c(C)cccc1C [LEVOBUPIVACAINE] | 17 | 49
4 |  |  |  |  |  | 1 | CCCN1CCCC[C@H]1C(=O)Nc1c(C)cccc1C [ROPIVACAINE] | 36 | 64
